Experimental findings from ChEMBL document CHEMBL2010644, “Evaluation and discovery of novel synthetic chalcone derivatives as anti-inflammatory agents” (J Med Chem, 2011) are described below.

Active and inactive are the calls of the source. The rule behind the calls is not given here.

Data set [1] deals with Peritoneal macrophage cell. As to the kind of experiment: Antiinflammatory activity in ICR mouse primary peritoneal macrophages assessed as downregulation of high glucose-induced IL1beta mRNA expression at 10 uM incubated for 2 hrs prior to high glucose-challenge measured after 3 hrs by RT-qPCR analysis. It counts as functional, cell-based. Summed up:
(§1)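 Peritoneal macrophages (1 × 10^6) pretreated with compound (10 μM) or DMSO for 2 h, then high glucose (25 mM) for 3 h. Low-glucose reference cells kept in RPMI-1640 with 5.5 mM glucose. TNF-α, IL-1β, IL-6 and IL-12 mRNA measured by RT-qPCR on whole-cell RNA. Mean ± SEM, three independent experiments run in duplicate.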
A general note: In qPCR the cycle at which signal appears reflects the starting amount.

The target of data set [2] is T1, MAP kinase p38 (Mus musculus) (UniProt P47811+O08911+Q9WUI1+Q9Z1B7). Briefly: Inhibition of LPS-induced p38 phosphorylation in ICR mouse primary peritoneal macrophages at 10 uM incubated for 2 hrs prior to LPS-challenge measured after 1 hr by Western blot analysis. Put shortly:
(§2)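 Cells pretreated 2 h with DMSO or compound (10 μM in the single-concentration set; 2.5, 5.0, 10, 20 μM in the dose series), then LPS 0.5 μg/mL for 1 h. p-ERK, ERK, p-p38 and p38 detected by Western blot with actin loading control; optical density ratio reported. Mean ± SE, three independent experiments.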
(In general: A western blot detects proteins with antibodies after separation by electrophoresis.)

The test system of data set [3] is RAW264.7. As to the kind of experiment: Antiinflammatory activity in mouse RAW264.7 cells assessed as inhibition of LPS-induced IL6 production at 10 uM incubated for 2 hrs prior to LPS-challenge measured after 22 hrs by ELISA. Type of data set: functional, cell-based. Summed up:
(§3)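 RAW264.7 cells grown in DMEM with 10% FBS at 37 °C, 5% CO2, plated at 1.2 × 10^6/plate overnight. Compound pretreatment 2 h (screen at 10 μM; dose-response at 2.5, 5.0, 10 μM), then LPS 0.5 μg/mL for 22 h. Medium TNF-α or IL-6 measured by ELISA, normalized to cell protein, expressed as % of LPS control; IC50 derived from dose series.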
A general note: ELISA stands for enzyme-linked immunosorbent assay.

The subject of data set [4] is Peritoneal macrophage cell. Briefly: Antiinflammatory activity in ICR mouse primary peritoneal macrophages assessed as downregulation of LPS-induced IL-12 mRNA expression at 10 uM incubated for 2 hrs prior to LPS-challenge measured after 6 hrs by RT-qPCR analysis. Type of data set: functional, cell-based. Summed up:
(§4)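 Macrophages pretreated 2 h with compound at 10 μM or vehicle, then LPS 0.5 μg/mL for 6 h. mRNA of TNF-α, IL-6, COX-2, IL-1β and IL-12 quantified by RT-qPCR, normalized to β-actin mRNA and expressed as ratio to DMSO. Mean ± SD of four to seven independent experiments.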

Data set [5] relates to Peritoneal macrophage cell. As to the kind of experiment: Antiinflammatory activity in ICR mouse primary peritoneal macrophages assessed as downregulation of high glucose-induced IL6 mRNA expression at 10 uM incubated for 2 hrs prior to high glucose-challenge measured after 3 hrs by RT-qPCR analysis. Type of data set: functional, cell-based. Summed up:
as §1

The test system of data set [6] is Peritoneal macrophage cell. Briefly: Antiinflammatory activity in ICR mouse primary peritoneal macrophages assessed as downregulation of high glucose-induced TNFalpha mRNA expression at 10 uM incubated for 2 hrs prior to high glucose-challenge measured after 3 hrs by RT-qPCR analysis. It counts as functional, cell-based. Put shortly: as §1
The test system of data set [7] is RAW264.7. Briefly: Antiinflammatory activity in mouse RAW264.7 cells assessed as inhibition of LPS-induced TNFalpha production at 10 uM incubated for 2 hrs prior to LPS-challenge measured after 22 hrs by ELISA. It counts as functional, cell-based. Put shortly:
as §3

Data set [8] deals with RAW264.7. Briefly: Antiinflammatory activity in mouse RAW264.7 cells assessed as inhibition of LPS-induced TNFalpha production incubated for 2 hrs prior to LPS-challenge measured after 22 hrs by ELISA. Type of data set: functional, cell-based. Put shortly: as §3
The subject of data set [9] is RAW264.7. As to the kind of experiment: Antiinflammatory activity in mouse RAW264.7 cells assessed as inhibition of LPS-induced IL6 production incubated for 2 hrs prior to LPS-challenge measured after 22 hrs by ELISA. Type of data set: functional, cell-based. Summed up:
as §3

Data set [10] relates to Peritoneal macrophage cell. Briefly: Antiinflammatory activity in ICR mouse primary peritoneal macrophages assessed as downregulation of LPS-induced IL-6 mRNA expression at 10 uM incubated for 2 hrs prior to LPS-challenge measured after 6 hrs by RT-qPCR analysis. It counts as functional, cell-based. Summed up:
as §4

For data set [11], the system named is Peritoneal macrophage cell. Briefly: Antiinflammatory activity in ICR mouse primary peritoneal macrophages assessed as downregulation of LPS-induced COX-2 mRNA expression at 10 uM incubated for 2 hrs prior to LPS-challenge measured after 6 hrs by RT-qPCR analysis. It counts as functional, cell-based. Summed up:
as §4

For data set [12], the species on record is Mus musculus. As to the kind of experiment: Inhibition of LPS-induced ERK phosphorylation in ICR mouse primary peritoneal macrophages at 10 uM incubated for 2 hrs prior to LPS-challenge measured after 1 hr by Western blot analysis. Put shortly: as §2
Data set [13] deals with Peritoneal macrophage cell. Briefly: Antiinflammatory activity in ICR mouse primary peritoneal macrophages assessed as downregulation of high glucose-induced IL12 mRNA expression at 10 uM incubated for 2 hrs prior to high glucose-challenge measured after 3 hrs by RT-qPCR analysis. It counts as functional, cell-based. Summed up:
as §1

The test system of data set [14] is Peritoneal macrophage cell. As to the kind of experiment: Antiinflammatory activity in ICR mouse primary peritoneal macrophages assessed as downregulation of LPS-induced TNF-alpha mRNA expression at 10 uM incubated for 2 hrs prior to LPS-challenge measured after 6 hrs by RT-qPCR analysis. Type of data set: functional, cell-based. Put shortly: as §4
For data set [15], the system named is Peritoneal macrophage cell. Briefly: Antiinflammatory activity in ICR mouse primary peritoneal macrophages assessed as downregulation of LPS-induced IL-1beta mRNA expression at 10 uM incubated for 2 hrs prior to LPS-challenge measured after 6 hrs by RT-qPCR analysis. Type of data set: functional, cell-based. Put shortly:
as §4

The species entered for data set [16] is Mus musculus. Briefly: Inhibition of JNK-induced NfkappaB p65 subunit translocation from cytoplasm to nucleus in LPS-stimulated ICR mouse primary peritoneal macrophages at 10 uM incubated for 2 hrs prior to LPS-challenge measured after 1 hr by fluorescence microscopy. Summed up: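 Macrophages pretreated with DMSO or 10 μM compound for 2 h, stimulated with LPS 0.5 μg/mL for 1 h. Stained with anti-p65 and Cy3-conjugated secondary antibody, nuclei with DAPI. Imaged at 200× by fluorescence microscopy with red/blue overlay. Five independent experiments.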

Data set [17] is filed under the species Mus musculus. As to the kind of experiment: Inhibition of JNK-induced IkappaBalpha degradation in LPS-stimulated ICR mouse primary peritoneal macrophages incubated for 2 hrs prior to LPS-challenge measured after 30 mins by Western blot analysis. Summed up:
(§5)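 Peritoneal macrophages pretreated with DMSO or compound (2.5, 5, 10 or 20 μM) for 2 h, then LPS 0.5 μg/mL for 30 min. Western blot of 40 μg lysate on 10% SDS-PAGE for IκBα (actin loading control) and p-JNK (JNK control); optical density normalized as percent of control. Mean ± SEM, three independent experiments.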

For data set [18], the species on record is Mus musculus. Briefly: Inhibition of LPS-induced ERK phosphorylation in ICR mouse primary peritoneal macrophages at 20 uM incubated for 2 hrs prior to LPS-challenge measured after 1 hr by Western blot analysis. Put shortly: as §2
For data set [19], the species on record is Mus musculus. As to the kind of experiment: Inhibition of LPS-induced JNK phosphorylation in ICR mouse primary peritoneal macrophages incubated for 2 hrs prior to LPS-challenge measured after 30 mins by Western blot analysis. Put shortly: as §5
For data set [20], the system named is Mus musculus. As to the kind of experiment: Toxicity in C57BL/6 mouse assessed as weight loss at 15 mg/kg, iv up to 60 hrs. It counts as organism-based. On the set-up: dose 15 mg/kg, route intravenous. Conditions: in vivo. Summed up:
(§6)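 Male B6 mice (18−22 g) given compound at 15 mg/kg iv (2 mg/mL in macrogol 15 hydroxystearate 5−10% ± MCT 0.5−2%, 200 μL). LPS 20 mg/kg iv followed 15 min later. Vehicle controls received 10% solubilizer/2% MCT. Body weight recorded every 12 h for 7 days; n = 10 per group.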

The species entered for data set [21] is Mus musculus. As to the kind of experiment: Inhibition of LPS-induced ERK phosphorylation in ICR mouse primary peritoneal macrophages incubated for 2 hrs prior to LPS-challenge measured after 1 hr by Western blot analysis. Put shortly: as §2
The target of data set [22] is T1, MAP kinase p38 (Mus musculus). Briefly: Inhibition of LPS-induced p38 phosphorylation in ICR mouse primary peritoneal macrophages at 20 uM incubated for 2 hrs prior to LPS-challenge measured after 1 hr by Western blot analysis. Summed up:
as §2

Data set [23] concerns Mus musculus. As to the kind of experiment: Toxicity in C57BL/6 mouse assessed as weight loss at 15 mg/kg, iv after 60 hrs. It counts as organism-based. On the set-up: dose 15 mg/kg, route intravenous. The conditions noted are these: in vivo. Summed up: as §6
The target of data set [24] is T1, MAP kinase p38 (Mus musculus). Briefly: Inhibition of LPS-induced p38 phosphorylation in ICR mouse primary peritoneal macrophages incubated for 2 hrs prior to LPS-challenge measured after 1 hr by Western blot analysis. Put shortly: as §2
In data set [25] the test system is Mus musculus. Briefly: Antiinflammatory activity against LPS-induced inflammation in C57BL/6 mouse assessed as survival at 15 mg/kg, iv administered 15 mins prior to LPS-challenge after 7 days relative to vehicle treated control. It counts as functional. Summed up:
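Male B6 mice, 18−22 g, acclimatized ≥7 days. Compound at 2 mg/mL in macrogol 15 hydroxystearate solubilizer (5−10% final) with or without MCT (0.5−2% final), 200 μL iv at 15 mg/kg, 15 min before iv LPS 20 mg/kg. Vehicle controls got 10% solubilizer/2% MCT. Survival and body weight recorded every 12 h for 7 days; n = 10 per group.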

A word on the IC50: it is the concentration that gives 50% inhibition. Regarding `COc1ccc(C(=O)/C=C/c2ccc(O)c(OC)c2)cc1`, the outcome in data set [1], in [4], in [5], in [6], in data set [10] and in [11] was Active. Besides, the outcome in [13], in [14] and in [15] was Active. For the same molecule, the inhibition entry in data set [2], in [3], in [7] and in [12] was “Active” in each case. Moreover, the inhibition result in data set [8] and in data set [9] was “Dose-dependent effect” throughout. For the same molecule, in [9], the IC50 was above 10 µM.

On to `COc1cc(/C=C/C(=O)CC(=O)/C=C/c2ccc(O)c(OC)c2)ccc1O`, for which the inhibition entry in data set [3] and in data set [7] was “Active” throughout.

For the molecule `COc1ccc(C(=O)/C=C/c2ccccc2Cl)cc1OC`, the inhibition entry in data set [3] and in data set [7] was “Active” throughout.

As for `COc1ccc(C(=O)/C=C/c2ccccc2Cl)cc1`, the inhibition result in data set [16], in data set [2], in data set [18], in data set [12] and in data set [22] was “Active” throughout. The outcome in data set [1], in data set [4], in data set [5], in data set [6], in data set [10] and in [11] was Active. In addition, the result in data set [13], in data set [14] and in [15] was Active. Besides, the inhibition result in data set [17], in [19], in data set [8], in data set [9], in data set [21] and in data set [24] was “Dose-dependent effect” throughout. Also, the Activity result is recorded as “Toxic” in data set [20], “Non-toxic” in [23] and 70% in [25]. The IC50 came out at 7.32 µM in [8] and 8.22 µM in [9].

Consider `COc1ccc(/C=C/C(=O)c2ccc(OC)c(OC)c2)c(OC)c1`, for which, in data set [1], the outcome was inactive. Besides, the inhibition result in [2], in data set [3], in data set [7] and in data set [12] was “Active” each time. Moreover, the outcome in data set [4], in data set [5], in data set [6], in [10], in data set [11] and in data set [13] was Active. Besides, the outcome in data set [14] and in [15] was Active. Besides, the IC50 in data set [8] turned out to be 2.76 µM; in data set [9] it was 5.35 µM. In addition, the inhibition entry in data set [8] and in [9] was “Dose-dependent effect” in each case.

With `COc1ccc(C(=O)/C=C/c2c(F)cccc2F)cc1`, the inhibition result in data set [16], in data set [2], in data set [18], in data set [12] and in data set [22] was “Active” each time. In addition, the outcome in data set [1], in data set [4], in data set [5], in [6], in [10] and in [13] was Active. Further, the result in data set [14] and in data set [15] was Active. For the same molecule, the inhibition result in data set [17], in [19], in data set [8], in [9] and in data set [24] was “Dose-dependent effect” in each case. Moreover, the Activity result was “Toxic” in data set [20], “Non-toxic” in data set [23] and 80% in data set [25]. In addition, the results for the IC50 in data set [8] and in [9] were 8.42 µM and 5.55 µM, respectively. For the same molecule, the result in data set [11] was inactive.

Regarding `COc1ccc(/C=C/C(=O)c2cc(OC)c(OC)c(OC)c2)c(OC)c1`, the inhibition result in data set [3] and in data set [7] was “Active” throughout.

For the molecule `COc1ccc(C(=O)/C=C/c2cccc(OC)c2OC)cc1`, the inhibition result in data set [3] and in data set [7] was “Active” throughout.
